Source: ChEMBL document CHEMBL1124174, “Substituted benzamides. 1. Potential nondopaminergic antagonists of chemotherapy-induced nausea and emesis” (J Med Chem, 1988)
Several values for one entry are separate records, joined by “and”; a condition that tells them apart may be missing. Identical values can stand only once.

What was measured:
[1] = target: D(2) dopamine receptor (Rattus norvegicus, UniProt P61169); assay: In vitro antagonistic activity against Dopamine receptor D2 was evaluated for the inhibition of [3H]spiperone binding
Chain of D(2) dopamine receptor (P61169 whole entry): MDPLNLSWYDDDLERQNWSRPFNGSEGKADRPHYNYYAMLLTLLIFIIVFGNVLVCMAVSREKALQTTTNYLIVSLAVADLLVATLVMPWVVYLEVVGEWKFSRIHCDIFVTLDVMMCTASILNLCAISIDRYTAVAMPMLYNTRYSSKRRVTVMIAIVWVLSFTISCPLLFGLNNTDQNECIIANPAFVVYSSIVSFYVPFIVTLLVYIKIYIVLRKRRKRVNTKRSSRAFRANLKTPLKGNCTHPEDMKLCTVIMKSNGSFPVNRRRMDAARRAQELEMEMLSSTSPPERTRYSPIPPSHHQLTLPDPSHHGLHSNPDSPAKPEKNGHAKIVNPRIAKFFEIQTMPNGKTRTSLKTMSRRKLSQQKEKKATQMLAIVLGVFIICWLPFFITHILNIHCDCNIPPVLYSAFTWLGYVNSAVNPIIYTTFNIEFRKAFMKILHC
Summary of the method: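 Rat striatal membranes were prepared by differential centrifugation in 50 mM Tris pH 7.4 at 4 °C. Membrane protein (10 mg) was incubated 15 min at 37 °C with 0.1 nM [3H]spiperone and varying competitor concentrations. Buffer: 50 mM Tris HCl pH 7.5, 0.1% ascorbic acid, pargyline, 120 mM NaCl, 5 mM KCl, 2 mM CaCl2, 1 mM MgCl2. (+)-Butaclamol defined nonspecific binding. Bound ligand was collected by filtration and scintillation counted. IC50 by log-logit regression.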

[2] = test system: Mustela putorius furo; assay: In vivo antagonism of cisplatin-induced emesis in ferret measured as percentage protection for twice the dose of 3 mg/kg and in 3 ferrets; assay type: functional
Summary of the method: (§1)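 Nonfasted castrated male Fitch ferrets (1–1.5 kg) had jugular catheters implanted ≥48 h earlier under anesthesia. Compounds or saline were given iv twice, 5 min before and 90 min after cisplatin (12 mg/kg iv; 12 mg/mL in warm 0.9% saline). Emesis was observed up to 4 h; events within 1 min counted as one episode. Results were given as mean emetic episodes and % protection versus a pooled historical/concurrent control. t test versus saline.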

[3] = test system: Mustela putorius furo; assay: In vivo antagonism of cisplatin-induced emesis in ferret measured as emetic episodes, twice the dose of 3 mg/kg and in 3 ferrets; assay type: functional; summary of the method: as §1
[4] = test system: Canis familiaris; assay: In vivo antagonism of cisplatin-induced emesis in dog measured as percentage protection for twice the dose of 3 mg/kg in 2 dogs; assay type: functional, Canis lupus familiaris
Summary of the method: (§2)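 Nonfasted mature male or female beagles were dosed sc twice, 30 min before and 120 min after cisplatin (3 mg/kg iv; 3 mg/mL in warm 0.9% saline, used immediately). Emesis was observed up to 5 h; events within 2 min counted as one episode. Results were given as mean emetic episodes and % protection versus a dynamic control (historical and concurrent saline means pooled). t test versus saline.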

[5] = target: D(2) dopamine receptor (Rattus norvegicus) (UniProt P61169); assay: In vivo antagonism activity against D2 receptor was measured as stereotypy in rat when administered subcutaneously; assay type: functional, organism-based
Chain of D(2) dopamine receptor (Rattus norvegicus) (P61169 whole entry): as above
Summary of the method: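 Male Long Evans rats (275 g) were dosed sc in dilute aqueous HCl (pH 4.5-5.5) 30 min before apomorphine (1 mg/kg sc).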

[6] = target: D(2) dopamine receptor (Rattus norvegicus) (UniProt P61169); assay: In vivo antagonistic activity against dopamine D2 receptor was measured as catalepsy in rat when administered subcutaneously; assay type: functional, organism-based
Summary of the method: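 Male Long Evans rats (275 g) received graded sc doses in dilute aqueous HCl (pH 4.5-5.5). They were observed 180 min for catalepsy, scored when the animal stayed stationary ≥15 s on a four-cork template.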

[7] = test system: Canis familiaris; assay: In vivo antagonism of cisplatin-induced emesis in dog measured as emetic episodes, twice the dose of 3 mg/kg in 2 dogs; assay type: functional, Canis lupus familiaris; summary of the method: as §2
[8] = target: D(2) dopamine receptor (Canis lupus familiaris) (UniProt Q9GJU1); assay: In vivo antagonism activity against dopamine D2 receptor was measured as emesis in dog when administered subcutaneously; assay type: functional, organism-based
Chain of D(2) dopamine receptor (Canis lupus familiaris) (Q9GJU1 whole entry): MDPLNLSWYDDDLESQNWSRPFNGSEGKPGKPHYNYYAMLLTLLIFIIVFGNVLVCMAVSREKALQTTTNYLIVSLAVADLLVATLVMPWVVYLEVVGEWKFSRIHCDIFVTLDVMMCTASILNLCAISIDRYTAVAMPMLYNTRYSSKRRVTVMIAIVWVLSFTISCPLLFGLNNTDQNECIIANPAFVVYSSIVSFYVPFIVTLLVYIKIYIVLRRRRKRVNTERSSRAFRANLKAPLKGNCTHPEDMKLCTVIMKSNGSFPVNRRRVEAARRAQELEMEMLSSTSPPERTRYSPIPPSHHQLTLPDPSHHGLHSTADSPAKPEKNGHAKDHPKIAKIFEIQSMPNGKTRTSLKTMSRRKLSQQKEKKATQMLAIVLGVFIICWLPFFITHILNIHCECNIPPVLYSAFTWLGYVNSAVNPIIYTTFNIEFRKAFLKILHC

[9] = test system: Canis familiaris; assay: in vivo antagonism of cisplatin-induced emesis in dog measured as emetic episodes, twice the dose of 0.3 mg/kg in 2 dogs; assay type: functional, Canis lupus familiaris
[10] = test system: Canis familiaris; assay: In vivo antagonism of cisplatin-induced emesis in dog measured as percentage protection for twice the dose of 0.3 mg/kg in 2 dogs; assay type: functional, Canis lupus familiaris; summary of the method: as §2
[11] = test system: Canis familiaris; assay: In vivo antagonism of cisplatin-induced emesis in dog measured as emetic episodes, twice the dose of 0.3 mg/kg in 2 dogs; assay type: functional, Canis lupus familiaris; summary of the method: as §2
[12] = test system: Mustela putorius furo; assay: In vivo antagonism of cisplatin-induced emesis in ferret measured as percentage protection for twice the dose of 3 mg/kg
[13] = test system: Mustela putorius furo; assay: In vivo antagonism of cisplatin-induced emesis in ferret measured as emetic episodes, twice the dose of 0. 3 mg/kg and in 3 ferrets; assay type: functional; summary of the method: as §1
[14] = test system: Mustela putorius furo; assay: In vitro antagonism of cisplatin-induced emesis in ferret measured as percentage protection for twice the dose of 1 mg/kg and in 3 ferrets; assay type: functional; conditions: in the assay text read “In vivo” for “In vitro”; summary of the method: as §1
[15] = test system: Mustela putorius furo; assay: In vivo antagonism of cisplatin-induced emesis in ferret measured as emetic episodes, twice the dose of 1 mg/kg and in 3 ferrets; assay type: functional; summary of the method: as §1
[16] = test system: Canis familiaris; assay: In vivo antagonism of cisplatin-induced emesis in dog measured as emetic episodes, twice the dose of 6 mg/kg in 3 dogs; assay type: functional, Canis lupus familiaris
Summary of the method: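 Nonfasted mature male or female beagles received test compound or saline sc twice, 30 min before and 120 min after cisplatin (3 mg/kg iv; 3 mg/mL in warm 0.9% saline, used at once). Emesis observed up to 5 h. Emetic episode = expulsion of stomach content; events within 2 min counted as one. Protection calculated against a dynamic control (historical mean pooled with concurrent saline control).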

[17] = test system: Canis familiaris; assay: In vivo antagonism of cisplatin-induced emesis in dog measured as emetic episodes, twice the dose of 3 mg/kg in 3 dogs; assay type: functional, Canis lupus familiaris; summary of the method: as §2
[18] = test system: Mustela putorius furo; assay: in vivo antagonism of cisplatin-induced emesis in ferret measured as emetic episodes, twice the dose of 0.3 mg/kg and in 3 ferrets; assay type: functional
Summary of the method: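 Nonfasted castrated male Fitch ferrets (1–1.5 kg) carried jugular vein catheters implanted at least 48 h earlier under general anesthesia. Test compound or saline was given iv twice, 5 min before and 90 min after cisplatin (12 mg/kg iv; 12 mg/mL in warm saline). Emesis was watched for 4 h, with events within 1 min counted as one episode. % protection is relative to a pooled historical-plus-concurrent control, with t test versus saline.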

[19] = test system: Mustela putorius furo; assay: In vivo antagonism of cisplatin-induced emesis in ferret measured as emetic episodes, twice the dose of 0.3 mg/kg and in 3 ferrets; assay type: functional; conditions: in the assay text read “in 2 ferrets” for “in 3 ferrets”; summary of the method: as §1
[20] = test system: Canis familiaris; assay: In vivo antagonism of cisplatin-induced emesis in dog measured as percentage protection for twice the dose of 1 mg/kg in 2 dogs; assay type: functional, Canis lupus familiaris; conditions: 1 mg/kg; summary of the method: as §2
[21] = test system: Canis familiaris; assay: In vivo antagonism of cisplatin-induced emesis in dog measured as emetic episodes, twice the dose of 1 mg/kg in 2 dogs; assay type: functional, Canis lupus familiaris; conditions: 1 mg/kg; summary of the method: as §2
[22] = test system: Mustela putorius furo; assay: In vivo antagonism of cisplatin-induced emesis in ferret measured as percentage protection for twice the dose of 1 mg/kg and in 3 ferrets; assay type: functional; conditions: 1 mg/kg; summary of the method: as §1

Row | SMILES | IC50 [1] | ED50 [5] | Protection [2] | Emetic episodes [3] | ED50 [6] | ED50 [8] | Protection [10] | also measured
1 | CCN(CC)CCNC(=O)c1cc(Cl)c(N)cc1OCC1COC(C)(C)O1 (centres undefined) | > 1000 nM | > 40 mg/kg | 72% | 2 | > 40 mg/kg | > 3 mg/kg |  | Protection [4]: 68%; Emetic episodes [7]: 4
2 | C=CCCOc1cc(N)c(Cl)cc1C(=O)NCCN(CC)CC | > 1000 nM | > 40 mg/kg | 50% | 3.7 | > 40 mg/kg | > 3 mg/kg |  | Protection [4]: 71%; Emetic episodes [7]: 3.5
3 | CCN(CC)CCNC(=O)c1cc(Cl)c(N)cc1OCC(=O)Cc1ccccc1 | > 1000 nM | > 40 mg/kg | 100% | 0 | > 40 mg/kg | > 3 mg/kg | 0% | Emetic episodes [9]: 13
4 | C=CCN1CCCC1CNC(=O)c1cc2nn[nH]c2cc1OC (centres undefined) [ALIZAPRIDE] |  | > 40 mg/kg | 27% | 5 | > 40 mg/kg | 0.3 mg/kg |  | Emetic episodes [16]: 4.7; Protection ([4]; 3 mg/kg): 69% and 66%; Emetic episodes [17]: 4.3

Continued, in another order:

Row | IC50 [1] | ED50 [5] | SMILES | Protection [2] | Emetic episodes [3] | ED50 [6] | ED50 [8] | Protection [10] | also measured
5 | > 1000 nM | > 40 mg/kg | CCN(CC)CCN1C(=O)c2cc(Cl)c(NC=O)cc2OC(C)=C1C | 100% | 0 | > 40 mg/kg | > 3 mg/kg | 25% | Emetic episodes [11]: 9.5; Protection [12]: 32%; Emetic episodes [13]: 4.7
6 | > 1000 nM | > 40 mg/kg | CCN(CC)CCNC(=O)c1cc(Cl)c(N)cc1OC(C)(C)C(C)=O |  |  | > 40 mg/kg | > 3 mg/kg | 77% | Protection [14]: 62%; Emetic episodes [11]: 2.7; Emetic episodes [15]: 2.7
7 | > 1000 nM |  | CCN(CC)CCNC(=O)c1cc(Cl)c(N)cc1OC[C@@H](C)O (stereo in doubt; 8e) |  |  |  |  |  | Emetic episodes [18]: 6; Emetic episodes ([11]; 0.3 mg/kg): 6.5; Protection [19]: 18%; Protection ([10]; 0.3 mg/kg): 45%; Emetic episodes ([15]; 1 mg/kg): 2; Protection [20]: 92%; Emetic episodes [21]: 1; Protection [22]: 73%
